From ChEMBL document CHEMBL1144275, “Studies on the structure-activity relationship of 2',6'-dimethyl-l-tyrosine (Dmt) derivatives: bioactivity profile of H-Dmt-NH-CH(3)” (Bioorg Med Chem Lett, 2005) come the findings set out here.

Non-standard residues stand in square brackets, D forms with d. Residues, ends and D or L forms follow the SMILES beside them. Dmt = Cc1cc(O)cc(C)c1C[C@H](N)C(=O)O; Tic = O=C(O)[C@@H]1Cc2ccccc2CN1

The species entered for one test is Rattus norvegicus. The test can be described thus: Ratio of binding affinities for opioid receptors delta 1 and mu 1. In a few lines: (§1)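 Ki values given as the mean ± SE of four to seven experiments; selectivity expressed as Kiδ/Kiμ.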
Test [1] can be described thus: Binding affinity for rat brain opioid receptor delta 1. The essentials: as §1
Test [2] can be described thus: Binding affinity for rat brain opioid receptor mu 1. In a few lines:
as §1

The species named for test [3] is Mus musculus. The test can be described thus: Minimum effective dose showing antinociception activity in mice. The format is functional. In a few lines:
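Minimum effective dose (nmol) for antinociception in mice after intracerebroventricular administration, measured by tail-flick and hot-plate tests.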

Test [4] deals with Mus musculus. The test can be described thus: Analgesia was determined by hotplate (HP) test relative to morphine in mice after antinociception of intracerebroventricularly (icv) administration;Range-0.64?0.85. The format is functional.
The species entered for test [5] is Mus musculus. The test can be described thus: Percent antagonism was evaluated relative to morphine in mice using naloxone. The class given is functional.
Test [6] concerns Mus musculus. The test can be described thus: Analgesia was determined by tail-flick (TF) test relative to morphine in mice after antinociception of intracerebroventricularly (icv) administration;Range 1.3-1.7. The class given is functional.
The subject of test [7] is Mus musculus. The test can be described thus: Analgesia was determined by hotplate (HP) test relative to morphine in mice after antinociception of intracerebroventricularly (icv) administration. The format is functional.
Test [8] concerns Mus musculus. The test can be described thus: Analgesia was determined by tail-flick (TF) test relative to morphine in mice after antinociception of intracerebroventricularly (icv) administration;Range 0.48-0.55. The class given is functional.

Turning to `Cc1cc(O)cc(C)c1C[C@H](N)C(=O)NCCN`, the Ratio in the test filed under Rattus norvegicus was determined as 338. Also, the Ki turned out to be 3650 nM in test [1] and 10.8 nM in [2].
Take `CNC(=O)[C@@H](N)Cc1c(C)cc(O)cc1C`: in the test listed under Mus musculus [3], the MED was determined as 30 nM. Besides, the Ratio in the test listed under Rattus norvegicus was 61.7. Besides, the Activity in the test with Mus musculus [4] was found to be 0.85%; in the test on Mus musculus [6], 1.7%. In the test listed under Mus musculus [5], this compound showed an Antagonism of 73%. In addition, the Ki in [1] was found to be 460 nM; in [2] it was 7.45 nM.
Consider `CONC(=O)[C@@H](N)Cc1c(C)cc(O)cc1C`, for which the Ratio in the test filed under Rattus norvegicus stood at 26.3. The Ki in [1] is 4580 nM; in test [2], 174 nM.
For the compound `Cc1cc(O)cc(C)c1C[C@H](N)C(=O)Nc1ccccc1`, in the test filed under Rattus norvegicus, the Ratio worked out at 0.069. Besides, the inhibition constant Ki in test [1] was determined as 120 nM; in [2], 1730 nM.
In the same order, the values of `Cc1cc(O)cc(C)c1C[C@H](N)C(=O)NC(C)(C)C` are 14.8, 531 nM and 36 nM.
Turning to `Cc1cc(O)cc(C)c1C[C@H](N)C(=O)NCCO`, the Ratio in the test filed under Rattus norvegicus turned out to be 28.1. Besides, the inhibition constant Ki was 455 nM in test [1] and 16.2 nM in [2].
Take `Cc1cc(O)cc(C)c1C[C@H](N)C(=O)NO`: the Ratio in the test filed under Rattus norvegicus was 5.58. This compound displayed a Ki in [1] of 9490 nM.
Turning to `Cc1cc(O)cc(C)c1C[C@H](N)C(=O)NCC(=O)O`, the Ratio in the test filed under Rattus norvegicus was determined as 0.43. The inhibition constant Ki in test [1] stood at 1150 nM; in test [2] it was 2700 nM.
In the same order, the values of `Cc1cc(O)cc(C)c1C[C@H](N)C(=O)NC1C2CC3CC(C2)CC1C3` (some centres undefined) are 0.23, 175 nM and 746 nM.
Take `Cc1cc(O)cc(C)c1C[C@H](N)C(=O)N1Cc2ccccc2C[C@H]1C(=O)O` (H-[Dmt]-[Tic]-OH): the Ratio in the test listed under Rattus norvegicus was 6.6e-07. For the same compound, the inhibition constant (Ki) in [2] came out at 3220 nM.
Consider `Cc1cc(O)cc(C)c1C[C@H](N)C(=O)NC12CC3CC(CC(C3)C1)C2`, for which the Ratio in the test listed under Rattus norvegicus is 0.27. For the same compound, the Ki in test [1] was 208 nM; in [2], 767 nM.
In the same order, the values of `CCCNC(=O)[C@@H](N)Cc1c(C)cc(O)cc1C` are 9.82, 166 nM and 16.9 nM.
Turning to `Cc1cc(O)cc(C)c1C[C@H](N)C(=O)NCN`, in the test listed under Rattus norvegicus, the Ratio came to 13.4. Moreover, the Ki in [1] is 2410 nM; in [2], 180 nM.
As for `CCNC(=O)[C@@H](N)Cc1c(C)cc(O)cc1C`, the Ratio in the test listed under Rattus norvegicus amounted to 41.6. In addition, the Ki in test [1] is 649 nM; in test [2], 15.6 nM.
Taken in the same sequence, the figures for `Cc1cc(O)cc(C)c1C[C@H](N)C(=O)NCCC(=O)O` were 1, 328 nM and 329 nM.
Consider `Cc1cc(O)cc(C)c1C[C@H](N)C(=O)NC(C)C`, for which the Ratio in the test filed under Rattus norvegicus amounted to 22. In addition, the values for the Ki in test [1] and in test [2] were 492 nM and 22.4 nM, respectively.
Taken in the same sequence, the figures for `Cc1cc(O)cc(C)c1C[C@H](N)C(=O)NC1CCCCC1` were 1.71, 197 nM and 115 nM.
With `Cc1cc(O)cc(C)c1C[C@H](N)C(=O)Nc1cccc2ccccc12`, in the test listed under Rattus norvegicus, the Ratio was determined as 0.054. In addition, the Ki in test [1] was found to be 52.8 nM; in [2] it was 966 nM.
In the test filed under Mus musculus [3], `Cc1cc(O)cc(C)c1C[C@H](N)C(N)=O` displayed an MED of 200 nM. The Activity is reported as 0.26% in the test with Mus musculus [7] and 0.55% in the test on Mus musculus [8]. The Ratio in the test filed under Rattus norvegicus stood at 13. In the test listed under Mus musculus [5], this compound came in with an Antagonism of 100%. Moreover, the affinity in test [1], expressed as Ki, was 1470 nM.
As for `Cc1cc(O)cc(C)c1C[C@H](N)C(=O)O`, the Ratio in the test listed under Rattus norvegicus stood at 1.55. The same compound had a Ki in [1] of 46500 nM.
